Calls of active or inactive are those of the source. No cut-off for these calls is given here.
Columns and labels:
Rattus norvegicus [1] = experiment: The concentration yielding a half maximal decrease of the 5-HTP was determined in rat brain striatum; inactive at 50 umol/kg; type: functional, organism-based
Method in brief: (§1)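 Reserpine-pretreated (5 mg/kg sc, 18 h) male Sprague-Dawley rats, 200–300 g; compounds in saline given sc. DOPA and 5-HTP in limbic system, striatum and hemispheres measured by HPLC with electrochemical detection. Dose–response curves of 4–6 doses (n = 4) per area, fitted to variable-slope sigmoid on log data to give ED50.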

Rattus norvegicus [2] = experiment: The concentration yielding a half maximal decrease of the 5-HTP was determined in rat brain hemispheres; inactive at 50 umol/kg; type: functional, organism-based; method in brief: as §1
Rattus norvegicus [3] = experiment: The concentration yielding a half maximal decrease of the DOPA was determined in rat limbic system; Partial response at 50 umol/kg; type: functional, organism-based
Rattus norvegicus [4] = experiment: The concentration yielding a half maximal decrease of the 5-HTP was determined in rat limbic system; Partial response at 50 umol/kg; type: functional, organism-based; method in brief: as §1
Rattus norvegicus [5] = experiment: The concentration yielding a half maximal decrease of the DOPA was determined in rat brain hemispheres; inactive at 50 umol/kg; type: functional, organism-based; method in brief: as §1
Rattus norvegicus [6] = experiment: Motor activity was measured by motility testing on injecting the compound subcutaneously into rats at the dose of 12.5 uM/Kg; type: functional
Method in brief: (§2)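 Rats given reserpine 5 mg/kg sc 18 h beforehand, then test compound sc in neck (n = 4). Placed singly in photocell motility meters straight after dosing; counts recorded for 30 min, gross behaviour observed throughout. Value as counts/30 min with SEM.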

Rattus norvegicus [7] = experiment: The concentration yielding a half maximal decrease of the DOPA was determined in rat brain striatum; Partial response at 50 umol/kg; type: functional, organism-based
Rattus norvegicus [8] = organism: Rattus norvegicus; experiment: Log concentration to inhibit DOPA accumulation was determined in rat limbic system; type: functional; method in brief: as §1
Rattus norvegicus [9] = organism: Rattus norvegicus; experiment: Log concentration to inhibit 5-HTP accumulation was determined in rat limbic system; type: functional; method in brief: as §1
[10] = Time taken to reach maximum concentration after administration of 10 umol/kg dose perorally; type: ADME, organism-based; details: in vivo, po
Method in brief: (§3)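 Male Sprague-Dawley rats, starved 18 h for the oral arm, dosed iv or po. Blood sampled at intervals up to 12 h. Compound measured by GC/mass spectrometry against an internal standard, with a standard curve over 2–1000 pmol/mL in blank blood. tmax read from concentration–time curves, n = 4–6.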

[11] = Maximum concentration in plasma after administration of 10 umol/kg dose perorally; type: ADME, organism-based; set-up: dose 10 umol/kg, route oral; details: po
Method in brief: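 Male Sprague-Dawley rats starved 18 h, dosed orally. Blood samples over up to 12 h, drug quantified by GC/MS against internal standard (2–1000 pmol/mL standard curve). Cmax read from concentration–time curve; SEM, n = 4–6.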

Rattus norvegicus [12] = organism: Rattus norvegicus; experiment: The concentration yielding a half maximal decrease of the DOPA was determined in rat brain striatum; type: functional; method in brief: as §1
[13] = Maximum concentration in plasma after administration of 4 umol/kg dose intravenously; type: ADME, organism-based; set-up: dose 4 umol/kg, route intravenous; details: iv
Method in brief: (§4)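 Male Sprague-Dawley rats, iv dosing. Blood sampled at intervals up to 12 h, plasma drug levels by GC/MS with internal standard and a 2–1000 pmol/mL standard curve in blank blood. AUC from total area of concentration–time curve; iv n = 3 (table values SEM, n = 4–6).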

Rattus norvegicus [14] = experiment: Motor activity was measured by motility testing on injecting the compound subcutaneously into rats at the dose of 12.5 umol/kg; type: functional; method in brief: as §2
Rattus norvegicus [15] = experiment: Ratio of the 5HTP-accumulation decrease in limbic regions after sc to that of po administration at 10 umol/kg; type: functional, Limbic system
Rattus norvegicus [16] = experiment: The concentration yielding a half maximal decrease of the DOPA was determined in rat brain hemispheres; Inactive at 12.5 umol/kg; type: functional, organism-based; method in brief: as §1
[17] = Time taken to reach maximum concentration after administration of 4 umol/kg dose intravenously; type: ADME, organism-based; details: in vivo, iv; method in brief: as §3
[18] = Half life in plasma after administration of 4 umol/kg dose intravenously; type: ADME, organism-based; details: iv; method in brief: as §4
Rattus norvegicus [19] = organism: Rattus norvegicus; experiment: Log concentration to inhibit DOPA accumulation was determined in rat brain striatum; type: functional; method in brief: as §1
Rattus norvegicus [20] = organism: Rattus norvegicus; experiment: The concentration yielding a half maximal decrease of the DOPA was determined in rat limbic system; type: functional
D(2) dopamine receptor = D(2) dopamine receptor (Rattus norvegicus, UniProt P61169); experiment: Displacement of the radioligand [3H]spiperone from D2 receptor
D(2) dopamine receptor, sequence (P61169 whole entry): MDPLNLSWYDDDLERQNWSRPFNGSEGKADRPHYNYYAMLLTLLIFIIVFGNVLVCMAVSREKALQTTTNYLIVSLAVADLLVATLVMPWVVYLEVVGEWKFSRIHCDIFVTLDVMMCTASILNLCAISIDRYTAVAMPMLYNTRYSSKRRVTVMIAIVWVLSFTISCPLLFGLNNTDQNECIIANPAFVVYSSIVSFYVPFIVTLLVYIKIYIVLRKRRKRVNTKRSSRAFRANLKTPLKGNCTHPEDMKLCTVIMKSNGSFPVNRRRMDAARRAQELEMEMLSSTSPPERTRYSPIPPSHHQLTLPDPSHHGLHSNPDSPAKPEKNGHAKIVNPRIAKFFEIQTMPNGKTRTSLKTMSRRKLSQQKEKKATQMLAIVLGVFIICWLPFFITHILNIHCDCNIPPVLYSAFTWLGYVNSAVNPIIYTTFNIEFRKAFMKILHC
Method in brief: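 Rat striatal membranes in 50 mM potassium phosphate buffer, incubated with 0.5 nM [3H]spiperone (3 mg tissue) 10 min at 37 °C. Nonspecific binding defined with 10 μM 6,7-ADTN. IC50 converted to Ki by Cheng–Prusoff; 3–7 experiments, each concentration in triplicate.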

[21] = Area under the curve after intravenous administration at a dose of 4 umol/kg; type: ADME; details: in vivo; method in brief: as §4
[22] = Bioavailability in rat (dose 10 uM/kg); type: ADME, organism-based; details: in vivo
Method in brief: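 Male Sprague-Dawley rats; oral group starved 18 h, compared with iv dosing. Blood sampled up to 12 h, levels by GC/MS. Absolute oral availability F (po/iv) from ratio of AUCs of blood concentration–time curves, po n = 5, iv n = 3.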

Rattus norvegicus [23] = organism: Rattus norvegicus; experiment: Log concentration to inhibit 5-HTP accumulation was determined in rat brain hemispheres; type: functional; method in brief: as §1
Rattus norvegicus [24] = organism: Rattus norvegicus; experiment: Log concentration to inhibit 5-HTP accumulation was determined in rat brain striatum; type: functional; method in brief: as §1
Rattus norvegicus [25] = organism: Rattus norvegicus; experiment: The concentration yielding a half maximal decrease of the 5-HTP was determined in rat brain hemispheres.; type: functional
Rattus norvegicus [26] = organism: Rattus norvegicus; experiment: The concentration yielding a half maximal decrease of the 5-HTP was determined in rat brain striatum.; type: functional
Rattus norvegicus [27] = organism: Rattus norvegicus; experiment: The concentration yielding a half maximal decrease of the 5-HTP was determined in rat limbic system.; type: functional
Rattus norvegicus [28] = organism: Rattus norvegicus; experiment: The concentration yielding a half maximal decrease of the 5-HTP was determined in rat brain hemispheres; type: functional; method in brief: as §1
Rattus norvegicus [29] = experiment: The concentration yielding a half maximal decrease of the DOPA was determined in rat brain striatum; inactive at 12.5 umol/kg; type: functional, organism-based
[30] = Maximum concentration in plasma after administration of 2 umol/kg dose intravenously; type: ADME, organism-based; set-up: dose 2 umol/kg, route intravenous; details: iv
Rattus norvegicus [31] = experiment: Ratio of the 5HTP-accumulation decrease in limbic regions after sc and po administration at 10 umol/kg; type: functional, Limbic system
Method in brief: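 Ratio of ED50 for decrease of limbic 5-HTP accumulation after oral versus sc dosing in reserpine-pretreated rats; 5-HTP measured by HPLC with electrochemical detection.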

Rattus norvegicus [32] = experiment: The concentration yielding a half maximal decrease of the DOPA was determined in rat brain hemispheres; inactive at 12.5 umol/kg; type: functional, organism-based; method in brief: as §1
Rattus norvegicus [33] = organism: Rattus norvegicus; experiment: The concentration yielding a half maximal decrease of the 5-HTP was determined in rat limbic system; type: functional; method in brief: as §1
[34] = Area under the curve after intravenous administration at a dose of 2 umol/kg; type: ADME; details: in vivo
Rattus norvegicus [35] = organism: Rattus norvegicus; experiment: The concentration yielding a half maximal decrease of the 5-HTP was determined in rat brain striatum; type: functional; method in brief: as §1
[36] = Half life in plasma after administration of 2 umol/kg dose intravenously; type: ADME, organism-based; details: iv
[37] = Time taken to reach maximum concentration after administration of 2 umol/kg dose intravenously; type: ADME, organism-based; details: in vivo, iv

For CCCN(CCC)C1CCc2cc3cc[nH]c3cc2C1 (stereo not drawn), the ED50 (Rattus norvegicus [1]) was “inactive”, the ED50 (Rattus norvegicus [2]) was “inactive” and the ED50 (Rattus norvegicus [3]) was “Weak activity”. For the same compound, the ED50 (Rattus norvegicus [4]) was “Weak activity”, the ED50 (Rattus norvegicus [5]) was “inactive” and the Activity (Rattus norvegicus [6]) was 51 Counts 30min-1. For the same compound, the ED50 (Rattus norvegicus [7]) was “Weak activity”.

CCCN(CCC)[C@@H]1CCc2ccc3[nH]c(C#N)cc3c2C1 [U-92,016-A] gave a pED50 (Rattus norvegicus [8]) of 5.69, a pED50 (Rattus norvegicus [9]) of 6.67 and a Tmax [10] of 75 min. The Cmax [11] was 1120 nM, the ED50 (Rattus norvegicus [12]) was 3.36 µmol/kg and the Cmax [13] was 2570 nM. The Activity (Rattus norvegicus [14]) was 194 Counts 30min-1, the ED50 (Rattus norvegicus [15]) was 55% and the ED50 (Rattus norvegicus [16]) was “inactive”. For the same compound, the Tmax [17] was 4 min, the half-life [18] was 90 min and the pED50 (Rattus norvegicus [19]) was 5.47. For the same compound, the ED50 (Rattus norvegicus [20]) was 2.01 µmol/kg, the Ki (D(2) dopamine receptor) was 538 nM and the AUC [21] was 1817 pM/kg. The bioavailability [22] was 63%, the pED50 (Rattus norvegicus [23]) was 6.56 and the pED50 (Rattus norvegicus [24]) was 7.1. For the same compound, the ED50 (Rattus norvegicus [25]) was 0.28 µmol/kg, the ED50 (Rattus norvegicus [26]) was 0.079 µmol/kg and the ED50 (Rattus norvegicus [27]) was 0.21 µmol/kg.

Work on CCCN(CCC)[C@H]1CCc2ccc3[nH]cc(C=O)c3c2C1 yielded a pED50 (Rattus norvegicus [8]) of 5.36, an ED50 (Rattus norvegicus [28]) of 0.032 µmol/kg and a pED50 (Rattus norvegicus [9]) of 6.94. The ED50 (Rattus norvegicus [29]) was “inactive”, the Cmax [30] was 849 nM and the Tmax [10] was 48 min. It also gave a Cmax [11] of 606 nM, a Counts/30 min (Rattus norvegicus [14]) of 413 and an ED50 (Rattus norvegicus [31]) of 18%. The ED50 (Rattus norvegicus [32]) was “inactive”, the ED50 (Rattus norvegicus [33]) was 0.11 µmol/kg and the AUC [34] was 607 pM/kg. It also gave an ED50 (Rattus norvegicus [35]) of 0.052 µmol/kg, an ED50 (Rattus norvegicus [20]) of 4.33 µmol/kg and a Ki (D(2) dopamine receptor) of 3590 nM. The half-life [36] was 60 min, the bioavailability [22] was 72% and the pED50 (Rattus norvegicus [23]) was 7.49. For the same compound, the Tmax [37] was 2 min and the pED50 (Rattus norvegicus [24]) was 8.28.
